For 27 molecules, GI50 results are on record in ChEMBL document CHEMBL3808357, “Discovery of N-(3-((1-Isonicotinoylpiperidin-4-yl)oxy)-4-methylphenyl)-3-(trifluoromethyl)benzamide (CHMFL-KIT-110) as a Selective, Potent, and Orally Available Type II c-KIT Kinase Inhibitor for Gastrointestinal Stromal Tumors (GISTs)” (J Med Chem, 2016).

Bounds are passed on as bounds.

Data set [1] has as its target Mast/stem cell growth factor receptor Kit (Homo sapiens) (UniProt P10721). Kind of data set: Inhibition of Tel-fused cKIT (unknown origin) transfected in mouse BAF3 cells assessed as decrease in cell proliferation after 72 hrs by celltiter-glo/CCK8 assay. The format is cell-based. Summed up: (§1)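 Cells were seeded at 1 to 3 × 10⁴ cells/mL with serial compound concentrations and incubated 72 h at 37 °C, 5% CO₂. Viability was read by CellTiter-Glo luminescence or CCK-8 absorbance (450/655 nm). GI50 values are from triplicate testing. GIST-T1 and CHO were grown in DMEM/10% FBS; GIST-882, GIST-48B and MV4-11 in IMDM/10% FBS; other lines in RPMI 1640/10% FBS.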

Data set [2] in a line: Antiproliferative activity against mouse BAF3 cells. The format is cell-based.
The next data set relates to K562. Kind of data set: Antiproliferative activity against BCR-ABL dependent human K562 cells assessed as reduction in cell viability after 72 hrs by celltiter-glo/CCK8 assay. The format is functional. Particulars: K562, 72 h. Summed up: as §1
A general note: Cellular ATP, detected with luciferase, serves as a proxy for viable cell number.

Data set [3] has as its system Mast/stem cell growth factor receptor Kit (Homo sapiens), P10721 [N822K]. As to the kind of experiment: Inhibition of Tel-fused cKIT N822K mutant (unknown origin) transfected in mouse BAF3 cells assessed as decrease in cell proliferation after 72 hrs by celltiter-glo/CCK8 assay. The class given is cell-based.
For data set [4], the target named is Mast/stem cell growth factor receptor Kit (Homo sapiens) (UniProt P10721). Kind of data set: Inhibition of Tel-fused cKIT L567P mutant (unknown origin) transfected in mouse BAF3 cells assessed as decrease in cell proliferation after 72 hrs by celltiter-glo/CCK8 assay. The format is cell-based.
Sequence of Mast/stem cell growth factor receptor Kit (Homo sapiens) (P10721 whole entry, the tested form may be a part): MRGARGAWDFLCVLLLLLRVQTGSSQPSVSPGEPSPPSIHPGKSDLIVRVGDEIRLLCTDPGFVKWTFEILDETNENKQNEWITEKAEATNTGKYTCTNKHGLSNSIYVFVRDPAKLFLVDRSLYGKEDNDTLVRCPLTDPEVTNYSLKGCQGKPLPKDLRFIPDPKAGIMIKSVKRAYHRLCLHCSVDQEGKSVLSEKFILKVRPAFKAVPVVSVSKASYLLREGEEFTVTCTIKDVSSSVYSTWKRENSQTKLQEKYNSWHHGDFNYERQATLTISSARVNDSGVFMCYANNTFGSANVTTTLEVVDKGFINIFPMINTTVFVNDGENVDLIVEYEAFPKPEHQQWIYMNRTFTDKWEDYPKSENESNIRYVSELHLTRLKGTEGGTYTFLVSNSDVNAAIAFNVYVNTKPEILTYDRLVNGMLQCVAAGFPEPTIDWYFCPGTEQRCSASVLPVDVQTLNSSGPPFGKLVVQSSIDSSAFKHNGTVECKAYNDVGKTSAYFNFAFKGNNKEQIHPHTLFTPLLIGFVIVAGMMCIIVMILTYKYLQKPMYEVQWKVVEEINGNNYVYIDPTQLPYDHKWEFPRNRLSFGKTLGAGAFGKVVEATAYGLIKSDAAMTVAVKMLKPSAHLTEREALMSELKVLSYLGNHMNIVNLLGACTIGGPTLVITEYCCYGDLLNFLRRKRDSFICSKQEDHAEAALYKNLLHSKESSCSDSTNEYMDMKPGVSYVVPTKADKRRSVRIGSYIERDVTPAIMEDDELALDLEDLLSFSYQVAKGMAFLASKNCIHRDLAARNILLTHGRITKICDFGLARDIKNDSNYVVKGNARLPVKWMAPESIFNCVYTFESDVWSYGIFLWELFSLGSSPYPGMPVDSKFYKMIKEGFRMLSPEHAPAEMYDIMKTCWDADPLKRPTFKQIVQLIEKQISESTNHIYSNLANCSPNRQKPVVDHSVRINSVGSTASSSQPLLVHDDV
Data set [5] deals with Mast/stem cell growth factor receptor Kit (Homo sapiens), P10721 [V559D]. As to the kind of experiment: Inhibition of Tel-fused cKIT V559D mutant (unknown origin) transfected in mouse BAF3 cells assessed as decrease in cell proliferation after 72 hrs by celltiter-glo/CCK8 assay. The format is cell-based. Summed up: (§2)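 Stable BaF3 lines made by retroviral transduction with mutagenized TEL-KIT MSCV vectors, puromycin selection 48 h, then gradual IL-3 withdrawal until IL-3-independent; grown in RPMI 1640 with 10% FBS. Cells at 1 to 3 × 10⁴ cells/mL exposed to a concentration series for 72 h; viability read by CellTiter-Glo luminescence or CCK-8 absorbance (450/655 nm); GI50 from triplicate testing.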
Sequence of Mast/stem cell growth factor receptor Kit (Homo sapiens), P10721 [V559D] (P10721 whole entry V559D, the tested form may be a part): as the sequence (P10721 whole entry, the tested form may be a part) above, with V559D counted along it

Data set [6] can be described thus: Antiproliferative activity against FLT3-ITD dependent human MOLM14 cells assessed as reduction in cell viability after 72 hrs by celltiter-glo/CCK8 assay. The class given is functional. The conditions noted are these: MOLM-14, 72 h. In short, it runs like this:
as §1

Data set [7] deals with Mast/stem cell growth factor receptor Kit (Homo sapiens), P10721 [V654A]. As to the kind of experiment: Inhibition of Tel-fused cKIT V654A mutant (unknown origin) transfected in mouse BAF3 cells assessed as decrease in cell proliferation after 72 hrs by celltiter-glo/CCK8 assay. The class given is cell-based. In short, it runs like this:
as §2

Data set [8] can be described thus: Antiproliferative activity against cKIT dependent human GIST882 cells assessed as reduction in cell viability after 72 hrs by celltiter-glo/CCK8 assay. The class given is functional. The conditions noted are these: GIST882, 72 h. Summed up: as §1
Data set [9] is described as follows: Antiproliferative activity against cKIT dependent human GISTT1 cells assessed as reduction in cell viability after 72 hrs by celltiter-glo/CCK8 assay. The class given is functional. The conditions noted are these: GISTT1, 72 h. In short, it runs like this:
as §1

The nature of data set [10]: Antiproliferative activity against human Rec1 cells assessed as reduction in cell viability after 72 hrs by celltiter-glo/CCK8 assay. The format is functional. Particulars: Rec1, 72 h. In short, it runs like this: as §1
Another data set relates to MV4-11. As to the kind of experiment: Antiproliferative activity against FLT3-ITD dependent human MV4-11 cells assessed as reduction in cell viability after 72 hrs by celltiter-glo/CCK8 assay. The format is functional. Particulars: MV4-11, 72 h. In short, it runs like this: as §1
Data set [11] concerns Mast/stem cell growth factor receptor Kit (Homo sapiens), P10721 [V559D,V654A]. Kind of data set: Inhibition of Tel-fused cKIT V559D/V654A double mutant (unknown origin) transfected in mouse BAF3 cells assessed as decrease in cell proliferation after 72 hrs by celltiter-glo/CCK8 assay. The format is cell-based. Summed up: as §2
Sequence of Mast/stem cell growth factor receptor Kit (Homo sapiens), P10721 [V559D,V654A] (P10721 whole entry V559D/V654A, the tested form may be a part): as the sequence (P10721 whole entry, the tested form may be a part) above, with V559D, V654A counted along it
A short description of data set [12]: Antiproliferative activity against human GIST48B cells assessed as reduction in cell viability after 72 hrs by celltiter-glo/CCK8 assay. The format is functional. In short, it runs like this:
as §1

Data set [13] can be described thus: Antiproliferative activity against human U937 cells assessed as reduction in cell viability after 72 hrs by celltiter-glo/CCK8 assay. The class given is functional. Particulars: U-937, 72 h. In short, it runs like this:
as §1

A short description of data set [14]: Antiproliferative activity against CHO cells assessed as reduction in cell viability after 72 hrs by celltiter-glo/CCK8 assay. The class given is cell-based, Cricetulus griseus. Particulars: chinese hamster. Summed up:
as §1

Data set [15] in a line: Antiproliferative activity against human HL60 cells assessed as reduction in cell viability after 72 hrs by celltiter-glo/CCK8 assay. The format is functional. The conditions noted are these: HL-60, 72 h. In short, it runs like this:
as §1

Data set [16] in a line: Antiproliferative activity against CHL cells assessed as reduction in cell viability after 72 hrs by celltiter-glo/CCK8 assay. The conditions noted are these: chinese hamster. The format is cell-based, Cricetulus griseus. Summed up: as §1
Data set [17] relates to Mast/stem cell growth factor receptor Kit (Homo sapiens), P10721 [V559D,T670I]. As to the kind of experiment: Inhibition of Tel-fused cKIT T670I/V559D double mutant (unknown origin) transfected in mouse BAF3 cells assessed as decrease in cell proliferation after 72 hrs by celltiter-glo/CCK8 assay. The class given is cell-based. In short, it runs like this:
as §2

Sequence of Mast/stem cell growth factor receptor Kit (Homo sapiens), P10721 [V559D,T670I] (P10721 whole entry V559D/T670I, the tested form may be a part): as the sequence (P10721 whole entry, the tested form may be a part) above, with V559D, T670I counted along it
Sequence of Mast/stem cell growth factor receptor Kit (Homo sapiens), P10721 [N822K] (P10721 whole entry N822K, the tested form may be a part): as the sequence (P10721 whole entry, the tested form may be a part) above, with N822K counted along it
Sequence of Mast/stem cell growth factor receptor Kit (Homo sapiens), P10721 [V654A] (P10721 whole entry V654A, the tested form may be a part): as the sequence (P10721 whole entry, the tested form may be a part) above, with V654A counted along it

As usually defined, the GI50 is the concentration giving 50% growth inhibition. Regarding `Cc1ccc(NC(=O)c2ccc(C)c(C(F)(F)F)c2)cc1OC1CCN(C(=O)c2cccnc2)CC1`, the GI50 was determined as 0.083 µM in data set [1], 5.47 µM in [2] and 5.85 µM in the data set on K562.
Regarding `Cc1ccc(NC(=O)c2ccc(CN3CCN(C)CC3)cc2)cc1Nc1nccc(-c2cccnc2)n1` [IMATINIB], the GI50 in [3] is 1.29 µM; in data set [4], 0.1 µM; in [5], 0.039 µM; in data set [6] it was above 10 µM; in data set [7] it was 2.49 µM; in [8], 0.014 µM. The concentration for 50% growth inhibition (GI50) was 0.008 µM in data set [9]; 0.4 µM in data set [1]; above 10 µM in data set [10]; above 10 µM in the data set with MV4-11; above 10 µM in data set [2]; 3 µM in [11]. The concentration for 50% growth inhibition (GI50) was above 10 µM in data set [12]; above 10 µM in [13]; 0.12 µM with K562; above 10 µM in data set [15]; 6.67 µM in data set [17]. The GI50 at 72 h in data set [14] and in [16] was above 10 µM in each case.
In the case of `Cc1ccc(NC(=O)c2ccc(C)c(C(F)(F)F)c2)cc1OC1CCN(C(=O)c2ccno2)CC1`, the GI50 is 0.065 µM in [1], 8.94 µM in data set [2] and 1.96 µM with K562.
Consider `Cc1ccc(NC(=O)c2cccc(C(F)(F)F)c2)cc1OC1CCN(C(=O)c2ccccn2)CC1`, for which the GI50 in data set [1] is 0.33 µM; in [2] it was above 10 µM; in the data set with K562, above 10 µM.
With `O=C(Nc1cccc(OC2CCCN(C(=O)c3ccno3)C2)c1)c1cccc(C(F)(F)F)c1` (configuration not stated), the GI50 (in [1]; in [2]; in the data set on K562) was above 10 µM throughout.
Consider `O=C(Nc1cccc(OC2CCCN(C(=O)c3cccnc3)C2)c1)c1cccc(C(F)(F)F)c1` (configuration not stated), for which the results for the GI50 (in data set [1]; in data set [2]; in the data set on K562) were 8.07 µM, 8.07 µM and above 10 µM, respectively.
For the molecule `O=C(Nc1ccc(Cl)c(OC2CCN(C(=O)c3cccnc3)CC2)c1)c1cccc(C(F)(F)F)c1`, the GI50 is 0.96 µM in data set [1], above 10 µM in data set [2] and 2.8 µM in the data set with K562.
Turning to `Cc1ccc(NC(=O)c2ccc(C)c(C(F)(F)F)c2)cc1OC1CCN(C(=O)c2ccncc2)CC1`, the 50% growth inhibitory concentration (GI50) is 0.031 µM in [1], 6.39 µM in data set [2] and 2.32 µM in the data set on K562.
With `Cc1ccc(NC(=O)c2cc(Cl)cc(C(F)(F)F)c2)cc1OC1CCN(C(=O)c2cccnc2)CC1`, the figures for the GI50 (in [1]; in data set [2]; in the data set with K562) were 0.16 µM, above 10 µM and 3.66 µM, respectively.
Regarding `Cc1ccc(NC(=O)c2ccc3c(c2)OCO3)cc1OC1CCN(C(=O)c2cccnc2)CC1`, the GI50 in [1] is 4.8 µM; in [2], above 10 µM; in the data set with K562, above 10 µM.
For the molecule `Cc1ccc(NC(=O)c2cc(F)cc(C(F)(F)F)c2)cc1OC1CCN(C(=O)c2cccnc2)CC1`, the GI50 was 0.15 µM in [1], above 10 µM in data set [2] and 4.56 µM in the data set on K562.
The matching figures for `Cc1ccc(NC(=O)c2ccc(C)c(C(F)(F)F)c2)cc1OC1CCN(C(=O)c2cncs2)CC1`: 0.1 µM, above 10 µM and 5.24 µM.
The matching figures for `CCC(=O)N1CCC(Oc2cc(NC(=O)c3cccc(C(F)(F)F)c3)ccc2C)CC1`: 1.55 µM, above 10 µM and above 10 µM.
The matching figures for `Cc1ccc(NC(=O)c2cccc(C(F)(F)F)c2)cc1OCCNC(=O)c1ccno1`: 9.97 µM, above 10 µM and above 10 µM.
As for `Cc1ccc(NC(=O)c2cccc(C(F)(F)F)c2)cc1OC1CCN(C(=O)c2cccnc2)CC1`, the concentration for 50% growth inhibition (GI50) in data set [1] is 0.11 µM; in data set [2], above 10 µM; in the data set on K562, 2.94 µM.
`Cc1ccc(NC(=O)c2cc(Cl)cc(C(F)(F)F)c2)cc1OC1CCN(C(=O)c2ccno2)CC1`: the GI50 was 0.15 µM in data set [1], above 10 µM in data set [2] and 1.95 µM in the data set with K562.
The matching figures for `C=CC(=O)N1CCC(Oc2cc(NC(=O)c3cccc(C(F)(F)F)c3)ccc2C)CC1`: 0.62 µM, above 10 µM and 8.36 µM.
Take `COc1ccc(NC(=O)c2cccc(C(F)(F)F)c2)cc1OC1CCN(C(=O)c2cccnc2)CC1`: the GI50 (in data set [1]; in data set [2]; with K562) was above 10 µM each time.
`Cc1ccc(NC(=O)c2cc(C(C)(C)C)on2)cc1OC1CCN(C(=O)c2cccnc2)CC1`: the figures for the GI50 (in data set [1]; in [2]; in the data set with K562) were 0.34 µM, above 10 µM and 9.92 µM, respectively.
On the same counts, the results for `Cc1ccc(NC(=O)c2cnc3ccccc3c2)cc1OC1CCN(C(=O)c2cccnc2)CC1` are 5.55 µM, above 10 µM and above 10 µM.
On the same counts, the results for `Cc1ccc(NC(=O)Nc2ccc(Cl)c(C(F)(F)F)c2)cc1OC1CCN(C(=O)c2cccnc2)CC1` are 2.6 µM, 3.3 µM and 0.78 µM.
In the case of `Cc1ccc(NC(=O)c2cccc(C(F)(F)F)n2)cc1OC1CCN(C(=O)c2ccno2)CC1`, the concentration for 50% growth inhibition (GI50) (in data set [1]; in data set [2]; with K562) was above 10 µM in each case.
Turning to `COc1cccc(C(=O)Nc2ccc(C)c(OC3CCN(C(=O)c4cccnc4)CC3)c2)c1`, the GI50 in data set [1] is 1.48 µM; in [2] it was above 10 µM; in the data set with K562, above 10 µM.
In the case of `Cc1ccc(NC(=O)c2cccc(C(F)(F)F)n2)cc1OC1CCN(C(=O)c2cccnc2)CC1`, the GI50 (in [1]; in data set [2]; in the data set on K562) was above 10 µM in each case.
`Cc1ccc(NC(=O)c2cccc(C(F)(F)F)c2)cc1OC1CCN(C(=O)c2ccno2)CC1`: the results for the GI50 (in [1]; in data set [2]; in the data set on K562) were 0.22 µM, above 10 µM and 0.16 µM, respectively.
As for `O=C(Nc1cccc(OC2CCN(C(=O)c3cccnc3)CC2)c1)c1cccc(C(F)(F)F)c1`, the figures for the GI50 (in [1]; in [2]; with K562) were 0.49 µM, above 10 µM and above 10 µM, respectively.
For `Cc1ccc(NC(=O)c2cccc(C(F)(F)F)c2)cc1OCCNC(=O)c1cccnc1`, the GI50 in data set [1] is 7.94 µM; in data set [2] it was above 10 µM; with K562 it was above 10 µM.
